Test [1] relates to T47D. The experiment in a line: Antiproliferative activity against human T47D cells under normoxic conditions after 48 hrs. Type of test: functional, cell-based. The method in brief: (§1)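 T47D proliferation/viability measured by Neutral Red; % inhibition = [1 − OD540(treated)/OD540(control)] × 100. Hypoxic exposure was 1% O2 for 16 or 48 h, with compounds at up to 10 μM. Normoxic incubation was 48 h. Compounds were dissolved as 4 mM DMSO stocks.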

Test [2] concerns T47D. The test can be described thus: Inhibition of HIF1 activation in T47D cells at 10 uM by reporter gene assay. As to conditions: Homo sapiens. Format: cell-based. Put shortly:
(§2)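 Transfected T47D luciferase reporter for HIF-1. HIF-1 was induced either by hypoxia (1% O2) or by 1,10-phenanthroline (10 μM) during compound treatment. Luciferase activity was read out and concentration-response was tested at 1, 3 and 10 μM. Compounds came from 4 mM DMSO stocks. Emetine at 1 μM was the positive control.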
(In a reporter assay the amount or activity of a reporter protein is the signal.)

Test [3] deals with T47D. The experiment in a line: Antiproliferative activity against human T47D cells under hypoxic conditions upto 10 uM after 16 to 48 hrs by neutral red assay. Format: functional. The method in brief: as §1
For test [4], the system named is T47D. The experiment in a line: Inhibition of 1,10-phenanthroline-induced HIF1 activation in T47D cells at 10 uM by reporter gene assay. As to conditions: Homo sapiens. Type of test: cell-based. Also noted: scale not given: the % may be the effect or the level left. The method in brief:
as §2

For test [5], the system named is T47D. The experiment in a line: Antiproliferative activity against human T47D cells under normoxic conditions at 1 uM after 48 hrs. Format: functional. Put shortly:
as §1

For test [6], the system named is T47D. The experiment in a line: Antiproliferative activity against human T47D cells under normoxic conditions at 10 uM after 48 hrs. Format: functional. The method in brief: as §1
The nature of test [7]: Inhibition of HIF1 activation in T47D cells by reporter gene assay. Type of test: cell-based. As to conditions: Homo sapiens. The method in brief: as §2
Test [8] in a line: Inhibition of 1,10-phenanthroline-induced HIF1 activation in T47D cells by reporter gene assay. Type of test: cell-based. As to conditions: Homo sapiens. The method in brief:
as §2

Test [9] concerns T47D. The experiment in a line: Inhibition of hypoxia-induced VEGF protein level in T47D cells at 10 uM by ELISA. Type of test: functional, Homo sapiens. Set-up: scale not given: the % may be the effect or the level left. The method in brief: (§3)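 Exponentially grown T47D cells were exposed to compound for 16 h under hypoxia (1% O2) or 1,10-phenanthroline (10 μM). Secreted VEGF in conditioned media was measured by ELISA. Cells were lysed and lysate protein was measured by Micro BCA; VEGF was normalized to lysate protein. Triplicate wells, mean ± SD.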
In general terms: In an ELISA, binding on a coated surface is turned into a signal by an enzyme label.

Test [10] has as its system T47D. The test can be described thus: Inhibition of hypoxia-induced VEGF protein level in T47D cells at 3 uM by ELISA. Type of test: functional, cell-based. As to conditions: Homo sapiens. The method in brief:
as §3

The test system of test [11] is T47D. The experiment in a line: Inhibition of 1,10-phenanthroline-induced VEGF protein level in T47D cells at 10 uM by ELISA. Type of test: functional, Homo sapiens. Also noted: scale not given: the % may be the effect or the level left. Put shortly:
as §3

Activity calls are given as the source filed them. The calls are words filed in the database; no cut-off is given here.

Broadly, the inhibition is the change of the read-out against control, counted positive when it falls. As for `O=C(Cc1ccc(O)cc1)N1C(=O)C(c2ccc(O)cc2)=C(c2ccc(O)cc2)C1O` (stereo unspecified) [5-HYDROXYNEOLAMELLARIN B], the outcome with T47D [1] was inactive. In the test on T47D [2], the inhibition worked out at 22%. Also, the Activity in the test with T47D [3] was less than 20%; in the test on T47D [4], 33%.
As for `O=C(Cc1ccc(O)cc1)n1cc(-c2ccc(O)cc2)c(-c2ccc(O)cc2)c1` [NEOLAMELLARIN A], the outcome with T47D [1] was inactive. In the test with T47D [2], this molecule displayed an inhibition of 26%. For the same molecule, the Activity is less than 20% with T47D [3] and 58% in the test with T47D [4].
Take `O=C(Cc1ccc(O)cc1)N1CC(c2ccc(O)cc2)=C(c2ccc(O)cc2)C1=O` [NEOLAMELLARIN B]: the result in the test on T47D [1] was inactive. Besides, the inhibition in the test with T47D [2] stood at 23%. For the same molecule, the Activity is less than 20% in the test on T47D [3] and 42% in the test on T47D [4].
The IC50 is the point on the concentration scale where inhibition reaches its midpoint. As to `O=C(C(O)c1ccc(O)cc1)n1cc(-c2ccc(O)cc2)c(-c2ccc(O)cc2)c1` (racemic) [7-(R/S)-HYDROXYLAMELLARIN A], the Activity in the test on T47D [5] was -8%; in the test on T47D [6] it was 34%; with T47D [3], less than 20%; in the test on T47D [9] it was 87%; in the test with T47D [11], 33%. The IC50 turned out to be 1900 nM in test [7] and 3700 nM in [8]. Also, in the test on T47D [2], the inhibition worked out at 98%. Further, in the test with T47D [10], the result was inactive.
